From ChEMBL document CHEMBL5042553 (J Med Chem, 2022)
pIC50: −log10 of the molar value. The source made the active and inactive calls. No cut-off for these calls is given here.

What was measured:
[1] = Inhibition of HDAC2-CoREST-LSD1 (unknown origin) using Boc- (Ac)Lys-AMC as substrate preincubated for 1 hr followed by substrate addition and measured after 1 hr by fluorescent assay; design: species or system Homo sapiens
[2] = target: T1, von Hippel-Lindau disease tumor suppressor/Histone deacetylase 1 (Homo sapiens, UniProt Q13547+P40337); experiment: Protac activity at VHL/HDAC1 in human HCT-116 cells assessed as induction of HDAC1 degradation incubated for 24 hrs by Western blot analysis; format: cell-based
Target sequence in this assay (Q13547 whole entry): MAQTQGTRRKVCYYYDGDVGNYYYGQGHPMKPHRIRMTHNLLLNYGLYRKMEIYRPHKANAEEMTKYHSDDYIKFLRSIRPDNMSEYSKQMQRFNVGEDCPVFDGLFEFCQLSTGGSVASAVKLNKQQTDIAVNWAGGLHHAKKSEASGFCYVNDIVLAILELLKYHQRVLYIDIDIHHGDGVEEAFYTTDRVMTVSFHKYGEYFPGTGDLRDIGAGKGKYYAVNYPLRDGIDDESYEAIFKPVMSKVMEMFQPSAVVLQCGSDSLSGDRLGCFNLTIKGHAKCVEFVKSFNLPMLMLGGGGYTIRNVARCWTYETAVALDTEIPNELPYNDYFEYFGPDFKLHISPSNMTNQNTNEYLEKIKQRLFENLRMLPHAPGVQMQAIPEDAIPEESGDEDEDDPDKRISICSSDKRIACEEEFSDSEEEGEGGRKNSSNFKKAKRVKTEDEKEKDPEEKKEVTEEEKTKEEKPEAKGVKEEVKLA
Target sequence in this assay (P40337 whole entry): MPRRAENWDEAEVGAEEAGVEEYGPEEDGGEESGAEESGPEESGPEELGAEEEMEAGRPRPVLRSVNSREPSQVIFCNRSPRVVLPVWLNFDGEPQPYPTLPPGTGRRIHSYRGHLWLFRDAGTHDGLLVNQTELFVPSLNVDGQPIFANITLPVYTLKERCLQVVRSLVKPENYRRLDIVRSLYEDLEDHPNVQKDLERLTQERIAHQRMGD

[3] = target: T2, von Hippel-Lindau disease tumor suppressor/Histone deacetylase 3 (Homo sapiens, UniProt O15379+P40337); experiment: Protac activity at VHL/HDAC3 in human HCT-116 cells assessed as induction of HDAC3 degradation incubated for 24 hrs by Western blot analysis; format: cell-based
Target sequence in this assay (O15379 whole entry): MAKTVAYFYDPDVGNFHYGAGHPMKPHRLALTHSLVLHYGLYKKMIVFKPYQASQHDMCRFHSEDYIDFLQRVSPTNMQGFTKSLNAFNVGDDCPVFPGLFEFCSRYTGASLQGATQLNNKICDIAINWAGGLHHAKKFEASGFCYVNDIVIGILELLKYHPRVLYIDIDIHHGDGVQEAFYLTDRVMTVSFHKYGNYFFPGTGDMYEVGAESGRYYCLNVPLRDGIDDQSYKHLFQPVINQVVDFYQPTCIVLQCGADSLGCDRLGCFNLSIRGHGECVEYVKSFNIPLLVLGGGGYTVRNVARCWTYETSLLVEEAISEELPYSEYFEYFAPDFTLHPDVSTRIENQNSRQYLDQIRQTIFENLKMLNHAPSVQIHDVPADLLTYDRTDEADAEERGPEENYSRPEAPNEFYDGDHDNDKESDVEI
Target sequence in this assay (P40337 whole entry): as the sequence (P40337 whole entry) above

[4] = Inhibition of HDAC1-CoREST-LSD1 (unknown origin) using Boc- (Ac)Lys-AMC as substrate preincubated for 1 hr followed by substrate addition and measured after 1 hr by fluorescent assay; design: species or system Homo sapiens
[5] = Inhibition of HDAC3-SMRT (unknown origin) using Boc- (Ac)Lys-AMC as substrate preincubated for 1 hr followed by substrate addition and measured after 1 hr by fluorescent assay; design: species or system Homo sapiens
HCT-116 [6] = experiment: Cytotoxicity against human HCT-116 cells assessed as reduction in cell viability measured after 48 hrs by cell-titer glo assay; format: functional, cell-based
[7] = target: T2, von Hippel-Lindau disease tumor suppressor/Histone deacetylase 3; experiment: Protac activity at VHL/HDAC3 in human HCT-116 cells assessed as induction of HDAC3 degradation at 10 uM incubated for 24 hrs by Western blot analysis; format: cell-based
In short: (§1)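 HCT116 cells (37 °C, 5% CO₂) seeded for 24 h, then given DMSO or PROTAC (0.01–10 μM) in fresh medium for 2–48 h. Lysates made in Tris/NaCl/NP-40/Triton X-100 buffer with protease inhibitor; histones acid-extracted with 0.4 N H₂SO₄. 30 μg protein or 10 μL histone extract per lane run on 4–12% bis-Tris gels. Quantitative western blotting used IR-dye secondaries and band densitometry, referenced to DMSO; two independent biological replicates.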
Target sequence in this assay (O15379 whole entry, looked up): as the sequence (O15379 whole entry) above
Target sequence in this assay (P40337 whole entry, looked up): as the sequence (P40337 whole entry) above

[8] = target: T1, von Hippel-Lindau disease tumor suppressor/Histone deacetylase 1; experiment: Protac activity at VHL/HDAC1 in human HCT-116 cells assessed as induction of HDAC1 degradation at 1 to 10 uM incubated for 24 hrs by Western blot analysis; format: cell-based; conditions: dose 1-10 µM; in short: as §1
Target sequence in this assay (P40337 whole entry, looked up): as the sequence (P40337 whole entry) above
Target sequence in this assay (Q13547 whole entry, looked up): as the sequence (Q13547 whole entry) above

[9] = target: T3, von Hippel-Lindau disease tumor suppressor/Histone deacetylase 2 (Homo sapiens) (UniProt Q92769+P40337); experiment: Protac activity at VHL/HDAC2 in human HCT-116 cells assessed as induction of HDAC2 degradation at 1 to 10 uM incubated for 24 hrs by Western blot analysis; format: cell-based; conditions: dose 1-10 µM; in short: as §1
T3 sequence (P40337 whole entry, looked up): as the sequence (P40337 whole entry) above
T3 sequence (Q92769 whole entry, looked up): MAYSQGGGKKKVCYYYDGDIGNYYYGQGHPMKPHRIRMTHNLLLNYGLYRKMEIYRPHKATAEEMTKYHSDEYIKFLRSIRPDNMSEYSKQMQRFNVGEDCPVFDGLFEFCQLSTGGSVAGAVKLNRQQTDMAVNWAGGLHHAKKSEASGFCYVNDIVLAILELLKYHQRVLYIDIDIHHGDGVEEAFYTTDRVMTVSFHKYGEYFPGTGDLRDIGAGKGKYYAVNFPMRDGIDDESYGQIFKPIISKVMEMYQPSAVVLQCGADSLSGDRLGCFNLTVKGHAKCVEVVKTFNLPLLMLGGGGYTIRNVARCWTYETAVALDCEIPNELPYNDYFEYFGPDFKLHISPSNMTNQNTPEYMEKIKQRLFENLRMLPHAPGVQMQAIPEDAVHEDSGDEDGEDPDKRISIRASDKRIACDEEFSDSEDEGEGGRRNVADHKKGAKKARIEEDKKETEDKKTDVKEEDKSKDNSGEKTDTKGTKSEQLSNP

[10] = target: T2, von Hippel-Lindau disease tumor suppressor/Histone deacetylase 3; experiment: Protac activity at VHL/HDAC3 in human HCT-116 cells assessed as induction of HDAC3 degradation at 1 to 10 uM incubated for 24 hrs by Western blot analysis; format: cell-based; conditions: dose 1-10 µM; in short: as §1
Target sequence in this assay (O15379 whole entry, looked up): as the sequence (O15379 whole entry) above
Target sequence in this assay (P40337 whole entry, looked up): as the sequence (P40337 whole entry) above

[11] = target: T1, von Hippel-Lindau disease tumor suppressor/Histone deacetylase 1; experiment: Protac activity at VHL/HDAC1 in human HCT-116 cells assessed as induction of HDAC1 degradation at 1 uM incubated for 24 hrs by Western blot analysis; format: cell-based; in short: as §1
Target sequence in this assay (P40337 whole entry, looked up): as the sequence (P40337 whole entry) above
Target sequence in this assay (Q13547 whole entry, looked up): as the sequence (Q13547 whole entry) above

[12] = target: T1, von Hippel-Lindau disease tumor suppressor/Histone deacetylase 1; experiment: Protac activity at VHL/HDAC1 in human HCT-116 cells assessed as fold increase in H3K56ac at 10 uM measured after 8 hrs by Western blot analysis relative to control; format: cell-based; in short: as §1
Target sequence in this assay (P40337 whole entry, looked up): as the sequence (P40337 whole entry) above
Target sequence in this assay (Q13547 whole entry, looked up): as the sequence (Q13547 whole entry) above

[13] = target: T1, von Hippel-Lindau disease tumor suppressor/Histone deacetylase 1; experiment: Protac activity at VHL/HDAC1 in human HCT-116 cells assessed as induction of HDAC1 degradation at 10 uM measured after 4 hrs by Western blot analysis; format: cell-based; in short: as §1
Target sequence in this assay (P40337 whole entry, looked up): as the sequence (P40337 whole entry) above
Target sequence in this assay (Q13547 whole entry, looked up): as the sequence (Q13547 whole entry) above

[14] = target: T3, von Hippel-Lindau disease tumor suppressor/Histone deacetylase 2 (Homo sapiens); experiment: Protac activity at VHL/HDAC2 in human HCT-116 cells assessed as induction of HDAC2 degradation at 1 uM measured upto 48 hrs by Western blot analysis; format: cell-based; conditions: time hrs <=48; in short: as §1
[15] = target: T1, von Hippel-Lindau disease tumor suppressor/Histone deacetylase 1; experiment: Protac activity at VHL/HDAC1 in human HCT-116 cells assessed as induction of HDAC1 degradation at 1 uM measured upto 48 hrs by Western blot analysis; format: cell-based; conditions: time hrs <=48; in short: as §1
Target sequence in this assay (P40337 whole entry, looked up): as the sequence (P40337 whole entry) above
Target sequence in this assay (Q13547 whole entry, looked up): as the sequence (Q13547 whole entry) above

[16] = target: T2, von Hippel-Lindau disease tumor suppressor/Histone deacetylase 3; experiment: Protac activity at VHL/HDAC3 in human HCT-116 cells assessed as induction of HDAC3 degradation at 10 uM measured upto 24 hrs by Western blot analysis; format: cell-based; conditions: time hrs <=24; in short: as §1
Target sequence in this assay (O15379 whole entry, looked up): as the sequence (O15379 whole entry) above
Target sequence in this assay (P40337 whole entry, looked up): as the sequence (P40337 whole entry) above

[17] = target: T3, von Hippel-Lindau disease tumor suppressor/Histone deacetylase 2 (Homo sapiens); experiment: Protac activity at VHL/HDAC2 in human HCT-116 cells assessed as induction of HDAC2 degradation at 10 uM measured after 4 hrs by Western blot analysis; format: cell-based; in short: as §1
[18] = target: T3, von Hippel-Lindau disease tumor suppressor/Histone deacetylase 2 (Homo sapiens); experiment: Protac activity at VHL/HDAC2 in human HCT-116 cells assessed as fold increase in H3K56ac at 10 uM measured after 8 hrs by Western blot analysis relative to control; format: cell-based; in short: as §1
[19] = target: T2, von Hippel-Lindau disease tumor suppressor/Histone deacetylase 3; experiment: Protac activity at VHL/HDAC3 in human HCT-116 cells assessed as induction of HDAC3 degradation at 1 uM measured after 4 hrs by Western blot analysis; format: cell-based; in short: as §1
Target sequence in this assay (O15379 whole entry, looked up): as the sequence (O15379 whole entry) above
Target sequence in this assay (P40337 whole entry, looked up): as the sequence (P40337 whole entry) above

[20] = target: T2, von Hippel-Lindau disease tumor suppressor/Histone deacetylase 3; experiment: Protac activity at VHL/HDAC3 in human HCT-116 cells assessed as induction of HDAC3 degradation at 1 uM measured after 15 hrs by Western blot analysis; format: cell-based; in short: as §1
Target sequence in this assay (O15379 whole entry, looked up): as the sequence (O15379 whole entry) above
Target sequence in this assay (P40337 whole entry, looked up): as the sequence (P40337 whole entry) above

[21] = target: T2, von Hippel-Lindau disease tumor suppressor/Histone deacetylase 3; experiment: Protac activity at VHL/HDAC3 in human HCT-116 cells assessed as induction of HDAC3 degradation at 10 uM measured after 36 to 48 hrs by Western blot analysis; format: cell-based; conditions: time 36-48 hrs; in short: as §1
Target sequence in this assay (O15379 whole entry, looked up): as the sequence (O15379 whole entry) above
Target sequence in this assay (P40337 whole entry, looked up): as the sequence (P40337 whole entry) above

[22] = target: T3, von Hippel-Lindau disease tumor suppressor/Histone deacetylase 2 (Homo sapiens); experiment: Protac activity at VHL/HDAC2 in human HCT-116 cells assessed as reduction in LSD1 level measured after 48 hrs by Western blot analysis; design: scale not given: the % may be the effect or the level left
[23] = target: T1, von Hippel-Lindau disease tumor suppressor/Histone deacetylase 1; experiment: Protac activity at VHL/HDAC1 in human HCT-116 cells assessed as reduction in LSD1 level measured after 48 hrs by Western blot analysis; design: scale not given: the % may be the effect or the level left
Target sequence in this assay (P40337 whole entry, looked up): as the sequence (P40337 whole entry) above
Target sequence in this assay (Q13547 whole entry, looked up): as the sequence (Q13547 whole entry) above

HCT-116 [24] = experiment: Induction of apoptosis in HCT-116 cells assessed as accumulation of cells in Sub-G1 phase at 10 uM measured after 48 hrs by flow cytometry analysis; conditions: Homo sapiens
HCT-116 [25] = experiment: Induction of apoptosis in human HCT-116 cells assessed as accumulation of cells in Sub-G1 phase at 10 uM measured after 24 hrs by flow cytometry analysis

| SMILES | Activity [8] | Activity [9] | Activity [10] | also measured |
| --- | --- | --- | --- | --- |
| CC(=O)NC(C(=O)N1C[C@H](O)C[C@H]1C(=O)NCc1ccc(-c2scnc2C)cc1OCCCCCCCCCCCC(=O)Nc1ccc(C(=O)Nc2ccccc2N)cc1)C(C)(C)C (single isomer, unassigned) |  |  |  | pIC50 [1]: 5.46; DC50 [2]: 3.51 µM; DC50 [3]: 1380 nM; pIC50 [4]: 5.82; pIC50 [5]: 5.42; Activity (HCT-116 [6]): inactive |
| Cc1ncsc1-c1ccc(CNC(=O)[C@@H]2C[C@@H](O)CN2C(=O)[C@@H](NC(=O)CCCCCCCCCCC(=O)Nc2ccc(C(=O)Nc3ccccc3N)cc2)C(C)(C)C)cc1 |  |  |  | Activity [7]: Active |
| Cc1ncsc1-c1ccc(CNC(=O)[C@@H]2C[C@@H](O)CN2C(=O)[C@@H](NC(=O)CCCCCCCC(=O)Nc2ccc(C(=O)Nc3cc(-c4cccs4)ccc3N)cc2)C(C)(C)C)cc1 | inactive | inactive |  |  |
| Cc1ncsc1-c1ccc(CNC(=O)[C@@H]2C[C@@H](O)CN2C(=O)C(NC(=O)COCCOCCOCC(=O)Nc2ccc(C(=O)Nc3ccc(F)cc3N)cc2)C(C)(C)C)cc1 (single isomer, unassigned) |  |  |  | Activity [7]: Active |
| Cc1ncsc1-c1ccc(CNC(=O)[C@@H]2C[C@@H](O)CN2C(=O)[C@@H](NC(=O)CCCN2CCN(CCCC(=O)Nc3ccc(C(=O)Nc4ccccc4N)cc3)CC2)C(C)(C)C)cc1 | inactive | inactive | inactive |  |
| Cc1ncsc1-c1ccc(CNC(=O)[C@@H]2C[C@@H](O)CN2C(=O)C(NC(=O)CCCCCCCCCCC(=O)Nc2ccc(C(=O)Nc3ccc(F)cc3N)cc2)C(C)(C)C)cc1 (single isomer, unassigned) |  |  | Active |  |
| Cc1ncsc1-c1ccc(CNC(=O)[C@@H]2C[C@@H](O)CN2C(=O)[C@@H](NC(=O)COCCCCCCCCCOCC(=O)Nc2ccc(C(=O)Nc3ccc(F)cc3N)cc2)C(C)(C)C)cc1 |  |  |  | Activity [11]: Active |
| Cc1ncsc1-c1ccc(CNC(=O)[C@@H]2C[C@@H](O)CN2C(=O)[C@@H](NC(=O)COCCCCCCCCCOCC(=O)Nc2ccc(C(=O)Nc3ccccc3N)cc2)C(C)(C)C)cc1 |  |  |  | Activity [11]: Active; fold change (FC) [12]: 2; Activity [13]: Active; Activity [14]: Active; Activity [15]: Active; Activity [16]: inactive; Activity [17]: Active; fold change (FC) [18]: 2; Activity [19]: Active; Activity [20]: Active; Activity [21]: 50%; Activity [22]: 40%; Activity [23]: 40%; Activity (HCT-116 [24]): Active; Activity (HCT-116 [25]): Active |
| CC(=O)NC(C(=O)N1C[C@H](O)C[C@H]1C(=O)NCc1ccc(-c2scnc2C)cc1OCCCCNC(=O)CCCCC(=O)Nc1ccc(C(=O)Nc2ccccc2N)cc1)C(C)(C)C (single isomer, unassigned) | Active |  |  |  |
| Cc1ncsc1-c1ccc(CNC(=O)[C@@H]2C[C@@H](O)CN2C(=O)[C@@H](NC(=O)CCCCCCCCCC(=O)Nc2ccc(C(=O)Nc3ccccc3N)cc2)C(C)(C)C)cc1 | Active | Active | inactive |  |
| Cc1ncsc1-c1ccc(CNC(=O)[C@@H]2C[C@@H](O)CN2C(=O)[C@@H](NC(=O)COCCOCC(=O)Nc2ccc(C(=O)Nc3ccccc3N)cc2)C(C)(C)C)cc1 | inactive | inactive | inactive |  |
| Cc1ncsc1-c1ccc(CNC(=O)[C@@H]2C[C@@H](O)CN2C(=O)[C@@H](NC(=O)CCCCCCCC(=O)Nc2ccc(C(=O)Nc3ccccc3N)cc2)C(C)(C)C)cc1 | Active | Active | inactive |  |
| Cc1ncsc1-c1ccc(CNC(=O)[C@@H]2C[C@@H](O)CN2C(=O)[C@@H](NC(=O)CCCCCCCCCCCCC(=O)Nc2ccc(C(=O)Nc3ccccc3N)cc2)C(C)(C)C)cc1 | Active | Active |  |  |
| Cc1ncsc1-c1ccc(CNC(=O)[C@@H]2C[C@@H](O)CN2C(=O)[C@@H](NC(=O)COCCOCCOCC(=O)Nc2ccc(C(=O)Nc3cc(-c4cccs4)ccc3N)cc2)C(C)(C)C)cc1 | inactive | inactive |  |  |
| Cc1ncsc1-c1ccc(CNC(=O)[C@@H]2CC(O)CN2C(=O)[C@@H](NC(=O)COCCOCCOCCOCC(=O)Nc2ccc(C(=O)Nc3ccccc3N)cc2)C(C)(C)C)cc1 (single isomer, unassigned) | inactive | inactive | inactive |  |
| Cc1ncsc1-c1ccc(CNC(=O)[C@@H]2C[C@@H](O)CN2C(=O)[C@@H](NC(=O)COCCOCCOCC(=O)Nc2ccc(C(=O)Nc3ccccc3N)cc2)C(C)(C)C)cc1 | inactive | inactive | inactive |  |
| Cc1ncsc1-c1ccc(CNC(=O)[C@@H]2C[C@@H](O)CN2C(=O)[C@@H](NC(=O)CCCCCCCCC(=O)Nc2ccc(C(=O)Nc3ccccc3N)cc2)C(C)(C)C)cc1 | Active | Active | inactive |  |
| Cc1ncsc1-c1ccc(CNC(=O)[C@@H]2C[C@@H](O)CN2C(=O)[C@@H](NC(=O)COCCCCCCOCC(=O)Nc2ccc(C(=O)Nc3ccccc3N)cc2)C(C)(C)C)cc1 |  |  |  | Activity [11]: inactive |
| Cc1ncsc1-c1ccc(CNC(=O)[C@@H]2C[C@@H](O)CN2C(=O)[C@@H](NC(=O)CCCCCCCCCCC(=O)Nc2ccc(C(=O)Nc3cc(-c4cccs4)ccc3N)cc2)C(C)(C)C)cc1 | inactive | inactive |  |  |
| CC(=O)NC(C(=O)N1C[C@H](O)C[C@H]1C(=O)NCc1ccc(-c2scnc2C)cc1OCCCCNC(=O)CCCCCCCC(=O)Nc1ccc(C(=O)Nc2ccccc2N)cc1)C(C)(C)C (single isomer, unassigned) | Active |  |  |  |
